Published values gathered from unrelated publications.
Lines come from different studies, so protocols differ.
Target: Tyrosine-protein kinase Fgr (FGR, Homo sapiens, UniProt P09769)

Compound | test | setting | measurement | result
O=C1Nc2ccc(Cl)cc2C1=Cc1cc(Cl)c(O)c(Cl)c1 | cell-free assay | 0.5 µM | remaining signal | 84.8%
COc1cc(Cl)c(C(=O)N[C@@H](CN[C@H]2CC[C@@H](N)CC2)Cc2ccc(C#N)cc2)cc1-c1ccc(CN[C@H](C)c2ccc(C)cc2)o1 | enzyme activity, inhibitor | 1 µM | remaining activity | 87%
Cc1ccc(Nc2nccc(N(C)c3ccc4c(C)n(C)nc4c3)n2)cc1S(N)(=O)=O | cell-free assay | 0.5 µM | remaining signal | 35.8%
Cc1cnc(NC2CCOCC2)nc1-n1cnc(C(=O)NC(CN)c2cc(F)cc(Cl)c2)c1 (stereo not shown) | enzyme activity, inhibitor, radiometric | 1 µM | remaining activity | 97%
Cc1ccc(NC(=O)c2ccc(C)c(C(F)(F)F)c2)cc1C#Cc1nn(C2CCC(O)CC2)c2ncnc(N)c12 (stereo not shown) | cell-free assay | 10 µM | remaining signal | 2%
CCCOc1ccc(OC)c(F)c1C(=O)c1ccc(C(=O)N[C@@H]2CNC[C@H]2NC(=O)c2ccc3[nH]ncc3c2)cc1 | enzyme activity, inhibitor | 10 µM | remaining activity | 65%
COc1cc2ncnc(Nc3ccc(Oc4ccccc4)cc3C)c2cc1OC | enzyme activity, inhibitor | 1 µM | inhibition | 98%
CNC(=O)c1cc(Oc2ccc(NC(=O)Nc3ccc(Cl)c(C(F)(F)F)c3)cc2)ccn1 | enzyme activity, inhibitor | 10 µM | inhibition | 39%
NS(=O)(=O)c1cc(NC(=O)Cc2ccccc2)ccc1Oc1cccc(Cl)c1 | cell-free assay, competition with immobilised ligand | 1 µM | remaining binding | 100%
O=C(Nc1cnn(-c2csc(C(=O)NC3COC3)c2)c1)Nc1c(F)cccc1Cl | enzyme activity, inhibitor | 5 µM | remaining activity | 95.5%
CC/C(=N\NC(=O)NCc1cccc(O)c1)c1ccc(O)c(C)c1O | enzyme activity, inhibitor | 0.1 µM | inhibition | 1.1%
O=C(Nc1cccnn1)N1CC(C/C=C/c2cncc(Oc3ccc(C(F)(F)F)cn3)n2)C1 | cell-free assay, competition with immobilised ligand | 1 µM | remaining binding | 100%
Cc1sc(C(=O)NC2COC2)cc1-n1cc(NC(=O)Nc2c(F)cccc2Cl)cn1 | enzyme activity, inhibitor | 10 µM | remaining activity | 80.2%
O=C(N1CCS(=O)(=O)CC1)N1C[C@H](c2ccc(OC(F)(F)F)cc2)C[C@H](c2nc(C3CC3)no2)C1 | cell-free assay, competition with immobilised ligand | 1 µM | remaining binding | 100%
Cn1c2c(Cl)c(Cl)ccc2c2cn[nH]c(=O)c21 | thermal stability, DSF | 10 µM | ΔTm | -0.1 °C
CC(C)(O)c1cncc(-c2nc3ccc(F)cc3n2C2CC2)c1 | cell-free assay, competition with immobilised ligand | 1 µM | remaining binding | 100%
CC(C)(C)c1nc2c(s1)c1nc(N)ncc1c1ccc(NS(=O)(=O)c3c(F)cccc3F)c(F)c12 | enzyme activity, inhibitor, radiometric | 1 µM | remaining activity | 91%
Cc1ccc(C(=O)NCc2ccsc2)cc1C#Cc1cn(C(C)C)c2ncnc(N)c12 | enzyme activity, inhibitor | 1 µM | activity vs control | 2%
CC1(C)NC(=O)c2[nH]c3c(Cl)c(Cl)ccc3c2C1C#N (stereo not shown) | thermal stability, DSF | 10 µM | ΔTm | 0.2 °C
Cc1cc(NC(=O)c2cccc3cc(-c4cccc5[nH]nc(N)c45)ccc23)ccc1F | enzyme activity, inhibitor | 0.1 µM | activity vs control | 110%
CN(c1ccnc(CNc2nc(Nc3ccc4c(c3)CC(=O)N4)ncc2C(F)(F)F)n1)S(C)(=O)=O | cell-free assay, competition with immobilised ligand | 1 µM | remaining binding | 58%
CCN(CC)CCNC(=O)c1c(C)[nH]c(/C=C2\C(=O)Nc3ccc(F)cc32)c1C | enzyme activity, inhibitor | 0.3 µM | inhibition | 77%
Cn1c2c(c3ccc(Cl)c(Cl)c31)C(C#N)C1(CCCC1)NC2=O (stereo not shown) | thermal stability, DSF | 10 µM | ΔTm | -0.2 °C
O=S(=O)(NC1CCC(c2cc(F)ccc2F)(S(=O)(=O)c2ccc(Cl)cc2)CC1)C(F)(F)F (stereo not shown) | cell-free assay, competition with immobilised ligand | 1 µM | remaining binding | 99%
CN1CCC2(CC1)NC(=O)c1c(c3ccc(Cl)c(Cl)c3n1C)C2C#N (racemic) | thermal stability, DSF | 10 µM | ΔTm | 0.1 °C
FC(F)(F)c1ccc2c(c1)nc(-c1cccnc1)n2C1CC1 | cell-free assay, competition with immobilised ligand | 1 µM | remaining binding | 100%
Cn1c2c(c3ccc(Cl)c(Cl)c31)C(C#N)C1(CCOCC1)NC2=O (stereo not shown) | thermal stability, DSF | 10 µM | ΔTm | 0 °C
O=C(O)c1cc(-c2ccc(C3CCNCC3)cc2)c2ccc(-c3ccc(C(F)(F)F)cc3)cc2c1 | cell-free assay, competition with immobilised ligand | 1 µM | remaining binding | 100%
